Assay results published in paper PMC6172068 (Cancer Science, 2018).

Experiment: Safety and tolerability
Format: in vivo, Japanese patients
Details: for Stomatitis / Subdural hematoma / Syncope / Thrombocytopenia / Tumor-associated fever / Vomiting / Anemia / Bone pain / Constipation / Corneal erosion / Cough / Diarrhea / Disseminated intravascular coagulation / Dysesthesia / Dysgeusia / ECG prolonged QT interval / Elevated ALT / Elevated AST / Elevated blood creatine phosphokinase / Elevated blood lactate dehydrogenase / Elevated liver enzymes (ALT, AST, and alkaline phosphatase) / Epistaxis / Febrile neutropenia / Headache / Hematoma / Hypertension / Hypokalemia / Hypotension / Hypoxia / Increased amylase / Insomnia / Lung infection / Nausea / Pleural effusion / Pneumonia / Pyrexia / Rash / Renal impairment / Sepsis / Somnolence: N = 24
Procedure, shortened: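 In this open-label study, once-daily oral dosing escalated 20–300 mg/d by Bayesian continual reassessment. DLTs were judged from Cycles 0 and 1, and MTD/RD came from the posterior mean DLT rate plus investigator assessment. Treatment-emergent AEs were graded by NCI-CTCAE v4.0 for seriousness, duration and relatedness. The safety analysis set comprised all patients given ≥1 dose.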

SMILES: CCc1nc(C(N)=O)c(Nc2ccc(N3CCC(N4CCN(C)CC4)CC3)c(OC)c2)nc1NC1CCOCC1 [gilteritinib]
- Stomatitis (Grade 1-2): 5 (20.8%) n (%)
- Subdural hematoma (Grade 1-2): 1 (4.2%) n (%)
- Syncope (Grade 1-2): 0 n (%)
- Thrombocytopenia (Grade 1-2): 0 n (%)
- Tumor-associated fever (Grade 1-2): 2 (8.3%) n (%)
- Vomiting (Grade 1-2): 2 (8.3%) n (%)
- Anemia (Grade 3): 2 (8.3%) n (%)
- Bone pain (Grade 3): 1 (4.2%) n (%)
- Constipation (Grade 3): 0 n (%)
- Corneal erosion (Grade 3): 0 n (%)
- Cough (Grade 3): 0 n (%)
- Diarrhea (Grade 3): 1 (4.2%) n (%)
- Disseminated intravascular coagulation (Grade 3): 3 (12.5%) n (%)
- Dysesthesia (Grade 3): 0 n (%)
- Dysgeusia (Grade 3): 0 n (%)
- ECG prolonged QT interval (Grade 3): 1 (4.2%) n (%)
- Elevated ALT (Grade 3): 0 n (%)
- Elevated AST (Grade 3): 0 n (%)
- Elevated blood creatine phosphokinase (Grade 3): 2 (8.3%) n (%)
- Elevated blood lactate dehydrogenase (Grade 3): 1 (4.2%) n (%)
- Elevated liver enzymes (ALT, AST, and alkaline phosphatase) (Grade 3): 0 n (%)
- Epistaxis (Grade 3): 0 n (%)
- Febrile neutropenia (Grade 3): 3 (12.5%) n (%)
- Headache (Grade 3): 0 n (%)
- Hematoma (Grade 3): 0 n (%)
- Hypertension (Grade 3): 0 n (%)
- Hypokalemia (Grade 3): 1 (4.2%) n (%)
- Hypotension (Grade 3): 0 n (%)
- Hypoxia (Grade 3): 0 n (%)
- Increased amylase (Grade 3): 1 (4.2%) n (%)
- Insomnia (Grade 3): 0 n (%)
- Lung infection (Grade 3): 1 (4.2%) n (%)
- Nausea (Grade 3): 0 n (%)
- Pleural effusion (Grade 3): 0 n (%)
- Pneumonia (Grade 3): 3 (12.5%) n (%)
- Pyrexia (Grade 3): 0 n (%)
- Rash (Grade 3): 0 n (%)
- Renal impairment (Grade 3): 0 n (%)
- Sepsis (Grade 3): 1 (4.2%) n (%)
- Somnolence (Grade 3): 0 n (%)
- Stomatitis (Grade 3): 0 n (%)
- Subdural hematoma (Grade 3): 0 n (%)
- Syncope (Grade 3): 2 (8.3%) n (%)
- Thrombocytopenia (Grade 3): 2 (8.3%) n (%)
- Tumor-associated fever (Grade 3): 0 n (%)
- Vomiting (Grade 3): 0 n (%)
- Anemia (Grade 4): 0 n (%)
- Bone pain (Grade 4): 0 n (%)
- Constipation (Grade 4): 0 n (%)
- Corneal erosion (Grade 4): 0 n (%)
- Cough (Grade 4): 0 n (%)
- Diarrhea (Grade 4): 0 n (%)
- Disseminated intravascular coagulation (Grade 4): 0 n (%)
- Dysesthesia (Grade 4): 0 n (%)
- Dysgeusia (Grade 4): 0 n (%)
- ECG prolonged QT interval (Grade 4): 0 n (%)
- Elevated ALT (Grade 4): 0 n (%)
- Elevated AST (Grade 4): 0 n (%)
- Elevated blood creatine phosphokinase (Grade 4): 1 (4.2%) n (%)
- Elevated blood lactate dehydrogenase (Grade 4): 0 n (%)
- Elevated liver enzymes (ALT, AST, and alkaline phosphatase) (Grade 4): 0 n (%)
- Epistaxis (Grade 4): 0 n (%)
- Febrile neutropenia (Grade 4): 0 n (%)
- Headache (Grade 4): 0 n (%)
- Hematoma (Grade 4): 0 n (%)
- Hypertension (Grade 4): 0 n (%)
- Hypokalemia (Grade 4): 0 n (%)
- Hypotension (Grade 4): 0 n (%)
- Hypoxia (Grade 4): 0 n (%)
- Increased amylase (Grade 4): 0 n (%)
- Insomnia (Grade 4): 0 n (%)
- Lung infection (Grade 4): 0 n (%)
- Nausea (Grade 4): 0 n (%)
- Pleural effusion (Grade 4): 0 n (%)
- Pneumonia (Grade 4): 0 n (%)
- Pyrexia (Grade 4): 0 n (%)
- Rash (Grade 4): 0 n (%)
- Renal impairment (Grade 4): 0 n (%)
- Sepsis (Grade 4): 0 n (%)
- Somnolence (Grade 4): 0 n (%)
- Stomatitis (Grade 4): 0 n (%)
- Subdural hematoma (Grade 4): 0 n (%)
- Syncope (Grade 4): 0 n (%)
- Thrombocytopenia (Grade 4): 2 (8.3%) n (%)
- Tumor-associated fever (Grade 4): 0 n (%)
- Vomiting (Grade 4): 0 n (%)
- Anemia (Grade 5): 0 n (%)
- Bone pain (Grade 5): 0 n (%)
- Constipation (Grade 5): 0 n (%)
- Corneal erosion (Grade 5): 0 n (%)
- Cough (Grade 5): 0 n (%)
- Diarrhea (Grade 5): 0 n (%)
- Disseminated intravascular coagulation (Grade 5): 0 n (%)
- Dysesthesia (Grade 5): 0 n (%)
- Dysgeusia (Grade 5): 0 n (%)
- ECG prolonged QT interval (Grade 5): 0 n (%)
- Elevated ALT (Grade 5): 0 n (%)
- Elevated AST (Grade 5): 0 n (%)
- Elevated blood creatine phosphokinase (Grade 5): 0 n (%)
- Elevated blood lactate dehydrogenase (Grade 5): 0 n (%)
- Elevated liver enzymes (ALT, AST, and alkaline phosphatase) (Grade 5): 0 n (%)
- Epistaxis (Grade 5): 0 n (%)
- Febrile neutropenia (Grade 5): 0 n (%)
- Headache (Grade 5): 0 n (%)
- Hematoma (Grade 5): 0 n (%)
- Hypertension (Grade 5): 0 n (%)
- Hypokalemia (Grade 5): 0 n (%)
- Hypotension (Grade 5): 0 n (%)
- Hypoxia (Grade 5): 0 n (%)
- Increased amylase (Grade 5): 0 n (%)
- Insomnia (Grade 5): 0 n (%)
- Lung infection (Grade 5): 0 n (%)
- Nausea (Grade 5): 0 n (%)
- Pleural effusion (Grade 5): 0 n (%)
- Pneumonia (Grade 5): 0 n (%)
- Pyrexia (Grade 5): 0 n (%)
- Rash (Grade 5): 0 n (%)
- Renal impairment (Grade 5): 0 n (%)
- Sepsis (Grade 5): 0 n (%)
- Somnolence (Grade 5): 0 n (%)
- Stomatitis (Grade 5): 0 n (%)
- Subdural hematoma (Grade 5): 1 (4.2%) n (%)
- Syncope (Grade 5): 0 n (%)
- Thrombocytopenia (Grade 5): 0 n (%)
- Tumor-associated fever (Grade 5): 0 n (%)
- Vomiting (Grade 5): 0 n (%)
- patients who experienced at least 1 AE (SAF, all doses): 24 patients
- patients with AEs resulting in permanent discontinuation of gilteritinib (all doses, 6 of 24 patients): 25%
- patients with serious AEs (all doses, 7 of 24 patients): 29.2%
- patients with drug-related grade ≥3 AEs (all doses, 9 patients): 37.5%
- Drug-related AE: pyrexia (all doses, n = 3/24): 12.5%
- grade ≥3 AE: disseminated intravascular coagulation (all doses, n = 3/24): 12.5%
- grade ≥3 AE: elevated blood creatine phosphokinase (all doses, n = 3/24): 12.5%
- grade ≥3 AE: febrile neutropenia (all doses, n = 3/24): 12.5%
- grade ≥3 AE: pneumonia (all doses, n = 3/24): 12.5%
- Drug-related AE: diarrhea (all doses, n = 4/24): 16.7%
- Drug-related AE: hypertension (all doses, n = 4/24): 16.7%
- Drug-related AE: stomatitis (all doses, n = 4/24): 16.7%
- Drug-related AE: thrombocytopenia (all doses, n = 4/24): 16.7%
- grade ≥3 AE: thrombocytopenia (all doses, n = 4/24): 16.7%
- Drug-related AE: renal impairment (all doses, n = 5/24): 20.8%
- Drug-related AE: elevated blood lactate dehydrogenase (all doses, n = 6/24): 25%
- Drug-related AE: elevated blood creatine phosphokinase (all doses, n = 7/24): 29.2%
- Drug-related AE: elevated liver enzyme levels (all doses, n = 8/24): 33.3%
- patients with grade ≥3 AEs (all doses, n = 16/24): 66.7%
- patients with at least 1 treatment-related AE (all doses, n = 22/24): 91.7%
- AE: febrile neutropenia (any grade, all doses, n = 5/24): 20.8%
- AE: hypertension (any grade, all doses, n = 5/24): 20.8%
- AE: renal impairment (any grade, all doses, n = 5/24): 20.8%
- AE: stomatitis (any grade, all doses, n = 5/24): 20.8%
- AE: diarrhea (any grade, all doses, n = 7/24): 29.2%
- AE: pyrexia (any grade, all doses, n = 7/24): 29.2%
- AE: elevated blood lactate dehydrogenase (any grade, all doses, n = 8/24): 33.3%
- AE: elevated blood creatine phosphokinase (any grade, all doses, n = 9/24): 37.5%
- AE: elevated liver enzymes (ALT, AST, alkaline phosphatase) (any grade, all doses, n = 9/24): 37.5%
- drug-related AE leading to treatment discontinuation: pneumonia (n = 2/24): 8.3%
- drug-related grade ≥3 AE: pneumonia (n = 2, 40 and 300 mg/d): 8.3%
- drug-related grade ≥3 AE: anemia (n = 2, 200 and 300 mg/d): 8.3%
- drug-related grade ≥3 AE: febrile neutropenia (n = 2, 200 and 300 mg/d): 8.3%
- drug-related grade ≥3 AE: increased blood creatine phosphokinase (n = 3, 200 and 300 mg/d): 12.5%
- drug-related grade ≥3 AE: thrombocytopenia (n = 4, 200 and 300 mg/d): 16.7%
- patients who experienced DLTs during Cycle 0 and Cycle 1 (of the 24 patients in the SAF): 3 patients
- maximum tolerated dose (MTD) (once-daily oral, Bayesian CRM and investigator opinion): 200 mg/day
- recommended dose (RD) (once-daily oral, for subsequent studies): 120 mg/day
